inhibition, IC50 and Inhibition data for 43 compounds are collected here from ChEMBL document CHEMBL1128590, “erbB-2 oncogene inhibition by geldanamycin derivatives: synthesis, mechanism of action, and structure-activity relationships” (J Med Chem, 1995).

Molecules are shown by their SMILES. The source made the active and inactive calls. The rule behind the calls is not given here.

In test [1] the test system is Mus musculus. Briefly: In vivo inhibition of p185 phosphotyrosine in nu/nu nude mice bearing Fisher rat embryo cells transfected with human erbB-2 (inactive). It counts as functional, organism-based.
Test [2] deals with SK-BR-3. In words: In vitro inhibition of p185 erbB-2 oncoprotein in human breast cancer SK-BR-3 cells. It counts as functional, cell-based. The method in brief:
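Cellular assay with read-out as depletion of p185 erbB-2 protein after drug treatment of the cells. This depletion tracks inhibition of p185 autophosphorylation.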

Test [3] concerns Mus musculus. Briefly: In vivo inhibition of p185 phosphotyrosine in nu/nu nude mice bearing Fisher rat embryo cells transfected with human erbB-2. Format: functional. More on the design: concentration or dose not given beside the values.

In general, IC50 refers to the concentration needed to halve the response being measured. As to `CO[C@H]1C[C@H](C)CC2=C(N3CCC3)C(=O)C=C(NC(=O)/C(C)=C/C=C\[C@H](OC)[C@@H](OC(N)=O)/C(C)=C/[C@H](C)C1=O)C2=O`, the inhibition entry in test [1] is “inactive”. The compound further displayed an IC50 in test [2] of 0.034 µM.

Compound `CO[C@H]1/C=C\C=C(/C)C(=O)NC2=CC(=O)C(N3CCC3)=C(C[C@@H](C)C[C@H](OC)[C@H](O)[C@@H](C)/C=C(\C)[C@@H]1O)C2=O` gave an IC50 in test [2] of 1.29 µM. For the compound `CO[C@H]1/C=C\C=C(/C)C(=O)N(Cc2ccccn2)C2=CC(=O)C(N)=C(C[C@@H](C)C[C@H](OC)[C@H](O)[C@@H](C)/C=C(\C)[C@@H]1OC(N)=O)C2=O`, the IC50 in test [2] was > 3.1 µM.

By Inhibition is commonly meant the percentage by which the read-out fell short of the control. On to `CO[C@H]1/C=C\C=C(/C)C(=O)NC2=CC(=O)C(NC(C)C)=C(C[C@@H](C)C[C@H](OC)[C@H](O)[C@@H](C)/C=C(\C)[C@@H]1OC(N)=O)C2=O`, for which, in test [3], the Inhibition was 87%. Turning to `CO[C@H]1/C=C\C=C(/C)C(=O)N(CC(=O)c2ccc(N=[N+]=[N-])cc2)C2=CC(=O)C(N3CCC3)=C(C[C@@H](C)C[C@H](OC)[C@H](O)[C@@H](C)/C=C(\C)[C@@H]1OC(N)=O)C2=O`, in test [2], half-maximal inhibition (IC50) required 1.9 µM. `CNC1=C2C[C@@H](C)C[C@H](OC)C(=O)[C@@H](C)/C=C(\C)[C@H](OC(N)=O)[C@@H](OC)/C=C\C=C(/C)C(=O)NC(=CC1=O)C2=O`: the inhibition entry in test [1] is “inactive”. Also, in test [2], the IC50 was determined as 0.034 µM.

`C=CCNC1=C2C[C@@H](C)C[C@H](OC)[C@H](OC(=O)NS(=O)(=O)N3CN(C)C3)[C@@H](C)/C=C(\C)[C@H](OC(N)=O)[C@@H](OC)/C=C\C=C(/C)C(=O)NC(=CC1=O)C2=O`: the IC50 in test [2] was > 2.5 µM. On the same count and under the same terms, the value for `C=CCNC1=C2C[C@@H](C)C[C@H](OC)[C@H](O)[C@@H](C)/C=C(\C)[C@H](OC(=O)CN)[C@@H](OC)/C=C\C=C(/C)C(=O)NC(=CC1=O)C2=O` was > 3.3 µM. Consider `C=CCNC1=C2C[C@@H](C)C[C@H](OC)[C@@H](F)[C@@H](C)/C=C(\C)[C@H](OC(N)=O)[C@@H](OC)CC/C=C(\C)C(=O)NC(=CC1=O)C2=O`, for which the inhibition result in test [1] is “inactive”. The IC50 in test [2] was 1.2 µM. Taken in the same sequence, the figures for `CO[C@H]1C[C@H](C)CC2=C(N3CCC3)C(=O)C=C(NC(=O)/C(C)=C/C=C\[C@H](OC)[C@@H](OC(N)=O)/C(C)=C/[C@H](C)/C1=N/O)C2=O` were “inactive” and 1.1 µM. For `CO[C@H]1/C=C\C=C(/C)C(=O)NC2=CC(=O)C(N3CCC3)=C(C[C@@H](C)C[C@H](OC)[C@H](O)[C@@H](C)/C=C(\C)[C@@H]1NC(N)=O)C2=O`, half-maximal inhibition in test [2] (IC50) was put at 2.6 µM. With `CO[C@H]1/C=C\C=C(/C)C(=O)N(CC(C)=O)C2=CC(=O)C(N)=C(C[C@@H](C)C[C@H](OC)[C@H](O)[C@@H](C)/C=C(\C)[C@@H]1OC(N)=O)C2=O`, in test [2], the 50% inhibitory concentration (IC50) turned out to be 0.83 µM. Regarding `CO[C@H]1C[C@H](C)CC2=C(NC(C)C)C(=O)C=C(NC(=O)/C(C)=C/C=C\[C@H](OC)[C@@H](OC(N)=O)/C(C)=C/[C@H](C)/C1=N/O)C2=O`, half-maximal inhibition in test [2] (IC50) was put at 0.27 µM.

Consider `CO[C@H]1/C=C\C=C(/C)C(=O)NC2=CC(=O)C(N)=C(C[C@@H](C)C[C@H](OC)[C@H](O)[C@@H](C)/C=C(\C)[C@@H]1O)C2=O`, for which the IC50 in test [2] was > 3.9 µM. Same read-out and setting: then `C=CCNC1=C2C[C@@H](C)C[C@H](OC)[C@H](OC(=O)NS(=O)(=O)N3CCC3)[C@@H](C)/C=C(\C)[C@H](OC(N)=O)[C@@H](OC)/C=C\C=C(/C)C(=O)NC(=CC1=O)C2=O`, with 0.8 µM.

On to `CNC1=C2C[C@@H](C)C[C@H](OC)[C@H](NCc3ccccc3)[C@@H](C)/C=C(\C)[C@H](OC(N)=O)[C@@H](OC)/C=C\C=C(/C)C(=O)NC(=CC1=O)C2=O`, for which it took 0.85 µM to reach half-maximal inhibition in test [2] (IC50). As to `CO[C@H]1/C=C\C=C(/C)C(=O)N(CC(=O)c2cccc3ccccc23)C2=CC(=O)C(N)=C(C[C@@H](C)C[C@H](OC)[C@H](O)[C@@H](C)/C=C(\C)[C@@H]1OC(N)=O)C2=O`, the inhibition entry in test [1] is “inactive”. Also, the IC50 in test [2] is 0.07 µM. Taken in the same sequence, the figures for `CO[C@H]1/C=C\C=C(/C)C(=O)NC2=CC(=O)C(N3CCC3)=C(C[C@@H](C)C[C@H](OC)[C@@H](F)[C@@H](C)/C=C(\C)[C@@H]1OC(N)=O)C2=O` were “inactive” and 0.17 µM. For `CO[C@H]1/C=C\C=C(/C)C(=O)NC2=CC(=O)C(N3CCC3)=C(C[C@@H](C)C[C@H](OC)[C@H](OC(=O)NS(=O)(=O)N3CCN(C)CC3)[C@@H](C)/C=C(\C)[C@@H]1OC(N)=O)C2=O`, the inhibition entry in test [1] was “inactive”. This compound gave an IC50 in test [2] of 0.19 µM.

On to `COC1=C2C[C@@H](C)C[C@H](OC)[C@H](O)[C@@H](C)/C=C(\C)[C@H](OC(N)=O)[C@@H](OC)/C=C\C=C(/C)C(=O)NC(=CC1=O)C2=O`, for which the inhibition result in test [1] is “inactive”.

As to `CO[C@H]1/C=C\C=C(/C)C(=O)NC2=CC(=O)C(N3CCC3)=C(C[C@@H](C)C[C@H](OC)[C@H](O)[C@@H](C)/C=C(\C)[C@@H]1/N=C(/N)S)C2=O`, the IC50 in test [2] was 1.7 µM. For the compound `CO[C@H]1/C=C\C=C(/C)C(=O)NC2=CC(=O)C(N3CCC3)=C(C[C@@H](C)C[C@H](OC)[C@H](OC(=O)NS(=O)(=O)NC(C)C)[C@@H](C)/C=C(\C)[C@@H]1OC(N)=O)C2=O`, the inhibition result in test [1] is “inactive”. The compound further had an IC50 in test [2] of 0.14 µM. With `COC(=O)/C(C)=C\C=C\[C@H](OC)[C@@H](OC(N)=O)/C(C)=C/[C@H](C)[C@@H](O)[C@H](C[C@H](C)CC1=C(N2CCC2)C(O)=CC(=N)C1=O)OC`, the IC50 in test [2] is > 3.2 µM. Same read-out and setting: then `CO[C@H]1/C=C\C=C(/C)C(=O)NC2=CC(=O)C(NC3CCC3)=C(C[C@@H](C)C[C@H](OC)[C@H](O)[C@@H](C)/C=C(\C)C1=O)C2=O`, with > 3.7 µM; and `C=CCN[C@H]1[C@@H](OC)C[C@H](C)CC2=C(NC)C(=O)C=C(NC(=O)/C(C)=C/C=C\[C@H](OC)[C@@H](OC(N)=O)/C(C)=C/[C@@H]1C)C2=O`, with 1 µM. `CNC1=C2C[C@@H](C)C[C@H](OC)[C@H](O)[C@@H](C)/C=C(\C)[C@H](OC(N)=O)[C@@H](OC)/C=C\C=C(/C)C(=O)NC(=CC1=O)C2=O`: in test [3], the Inhibition is 18%. The same measure, in the same setting: then `C=CCNC1=C2C[C@@H](C)C[C@H](OC)[C@H](O)[C@@H](C)/C=C(\C)[C@H](OC(N)=O)[C@@H](OC)/C=C\C=C(/C)C(=O)NC(=CC1=O)C2=O` [TANESPIMYCIN], with 56%.

Consider `CO[C@H]1/C=C\C=C(/C)C(=O)N(CC(=O)c2ccc3ccccc3c2)C2=CC(=O)C(N)=C(C[C@@H](C)C[C@H](OC)[C@H](O)[C@@H](C)/C=C(\C)[C@@H]1OC(N)=O)C2=O`, for which, in test [1], the inhibition entry is “inactive”. The same compound showed a concentration for half-maximal inhibition (IC50) in test [2] of 0.2 µM. For `CO[C@H]1/C=C\C=C(/C)C(=O)NC2=CC(=O)C(N3CCC3)=C(C[C@@H](C)C[C@H](OC)[C@H](OC(N)=O)[C@@H](C)/C=C(\C)[C@@H]1OC(N)=O)C2=O`, in that order: “inactive” and 0.05 µM. On to `C=CCNC1=C2C[C@@H](C)C[C@H](OC)[C@H](OC(=O)NS(=O)(=O)NC(C)C)[C@@H](C)/C=C(\C)[C@H](OC(N)=O)[C@@H](OC)/C=C\C=C(/C)C(=O)NC(=CC1=O)C2=O`, for which half-maximal inhibition in test [2] (IC50) required 1.07 µM. With `CO[C@H]1C[C@H](C)CC2=C(N3CCC3)C(=O)C=C(NC(=O)/C(C)=C/CC[C@H](OC)[C@@H](OC(N)=O)/C(C)=C/[C@H](C)[C@@H]1F)C2=O`, in test [1], the inhibition result is “inactive”. Further, in test [2], half-maximal inhibition (IC50) required 0.04 µM. With `C=CCNC1=C2C[C@@H](C)C[C@H](OC)[C@H](O)[C@@H](C)/C=C(\C)[C@H](OC(=O)NCC)[C@@H](OC)/C=C\C=C(/C)C(=O)NC(=CC1=O)C2=O`, the IC50 in test [2] was > 3.3 µM.

The compound `CO[C@H]1/C=C\C=C(/C)C(=O)NC2=CC(=O)C(NC3CC3)=C(C[C@@H](C)C[C@H](OC)[C@@H](F)[C@@H](C)/C=C(\C)[C@@H]1OC(N)=O)C2=O` came in with an IC50 in test [2] of 0.5 µM. Turning to `CO[C@H]1/C=C\C=C(/C)C(=O)N(CC(=O)c2ccc(Cl)c(Cl)c2)C2=CC(=O)C(N)=C(C[C@@H](C)C[C@H](OC)[C@H](O)[C@@H](C)/C=C(\C)[C@@H]1OC(N)=O)C2=O`, in test [1], the inhibition result is “inactive”. The IC50 in test [2] amounted to 0.08 µM.

In test [2], `COc1ccc(C(=O)CN2C(=O)/C(C)=C/C=C\[C@H](OC)[C@@H](OC(N)=O)/C(C)=C/[C@H](C)[C@@H](O)[C@@H](OC)C[C@H](C)CC3=C(N)C(=O)C=C2C3=O)cc1` had an IC50 of 1.2 µM.

`CO[C@H]1/C=C\C=C(/C)C(=O)N(CC(=O)c2ccc(N=[N+]=[N-])cc2)C2=CC(=O)C(N)=C(C[C@@H](C)C[C@H](OC)[C@H](O)[C@@H](C)/C=C(\C)[C@@H]1OC(N)=O)C2=O`: in test [2], half-maximal inhibition (IC50) was put at 0.23 µM. Still for that read-out and setting: then `CO[C@H]1/C=C\C=C(/C)C(=O)N(CC(=O)c2ccc(N=[N+]=[N-])c(I)c2)C2=CC(=O)C(N)=C(C[C@@H](C)C[C@H](OC)[C@H](O)[C@@H](C)/C=C(\C)[C@@H]1OC(N)=O)C2=O`, with 0.14 µM; and `COc1ccccc1C(=O)CN1C(=O)/C(C)=C/CC[C@H](OC)[C@@H](OC(N)=O)/C(C)=C/[C@H](C)[C@@H](O)[C@@H](OC)C[C@H](C)CC2=C(N)C(=O)C=C1C2=O`, with 0.2 µM.

With `CO[C@H]1/C=C\C=C(/C)C(=O)NC2=CC(=O)C(N3CCC3)=C(C[C@@H](C)C[C@H](OC)[C@H](O)[C@@H](C)/C=C(\C)[C@@H]1OC(N)=O)C2=O`, the Inhibition in test [3] was determined as 61%. `CO[C@H]1/C=C\C=C(/C)C(=O)N(CC(=O)c2ccccc2)C2=CC(=O)C(N)=C(C[C@@H](C)C[C@H](OC)[C@H](O)[C@@H](C)/C=C(\C)[C@@H]1OC(N)=O)C2=O`: in test [2], the midpoint of inhibition, the IC50, lay at 0.3 µM. On the same count and under the same terms, then `CO[C@H]1/C=C\C=C(/C)C(=O)N(CC(=O)c2ccc([N+](=O)[O-])cc2)C2=CC(=O)C(N)=C(C[C@@H](C)C[C@H](OC)[C@H](O)[C@@H](C)/C=C(\C)[C@@H]1OC(N)=O)C2=O`, with 0.09 µM; and `CO[C@H]1/C=C\C=C(/C)C(=O)NC2=CC(=O)C(N3CCC3)=C(C[C@@H](C)C[C@H](OC)[C@H](O)[C@@H](C)/C=C(\C)[C@@H]1OC(=O)C(=O)O)C2=O`, with 1 µM; and `C=CCNC1=C2C[C@@H](C)C[C@H](OC)C(=O)[C@@H](C)/C=C(\C)[C@H](OC(N)=O)[C@@H](OC)/C=C\C=C(/C)C(=O)NC(=CC1=O)C2=O`, with 0.22 µM.
